Experimental data from ChEMBL document CHEMBL5331087, “Targeted AURKA degradation: Towards new therapeutic agents for neuroblastoma” (Eur J Med Chem, 2023).
Calls of active or inactive are those of the source. The rule behind the calls is not given here.

Tests used:
[1] = Growth inhibition of patient derived NB139 Neuroblastoma organoid assessed as reduction in viability […] by CellTiter Glo 3D assay; type: functional, tissue-based; conditions: Homo sapiens
How it was run: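 Patient-derived organoids were dissociated to single cells with Accutase and seeded in NB organoid medium at 5000 (000GKX), 20000 (NB059), 5000 (NB067) or 3000 (NB139) cells/well. Compound was added after 24 h over a concentration range in triplicate, with DMSO matched. Incubation was 120 h at 37 °C and 5% CO2. Viability was read by CellTiter-Glo 3D, and absolute IC50 derived (n = 1).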

[2] = molecular target: T1, Protein cereblon/Aurora kinase A (Homo sapiens) (UniProt O14965+Q96SW2); test: PROTAC activity at AURKA/CRBN in human NGP cells assessed as AURKA degradation at 10 to 1000 nM measured for 24 hrs in presence of MK-5108 by Western blot analysis; type: cell-based; conditions: dose 10-1000 nM
T1 sequence (O14965 whole entry, looked up): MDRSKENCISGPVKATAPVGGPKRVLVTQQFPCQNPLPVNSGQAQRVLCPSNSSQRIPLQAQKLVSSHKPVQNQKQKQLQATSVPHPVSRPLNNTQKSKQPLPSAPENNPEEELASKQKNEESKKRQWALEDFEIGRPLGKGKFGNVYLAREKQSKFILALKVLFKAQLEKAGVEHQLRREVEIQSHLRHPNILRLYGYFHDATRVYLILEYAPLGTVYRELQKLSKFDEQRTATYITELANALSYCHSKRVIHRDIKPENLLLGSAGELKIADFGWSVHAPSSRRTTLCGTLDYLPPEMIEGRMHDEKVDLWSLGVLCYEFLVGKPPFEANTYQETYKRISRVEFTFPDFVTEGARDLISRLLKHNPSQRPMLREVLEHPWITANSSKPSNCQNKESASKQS
T1 sequence (Q96SW2 whole entry, looked up): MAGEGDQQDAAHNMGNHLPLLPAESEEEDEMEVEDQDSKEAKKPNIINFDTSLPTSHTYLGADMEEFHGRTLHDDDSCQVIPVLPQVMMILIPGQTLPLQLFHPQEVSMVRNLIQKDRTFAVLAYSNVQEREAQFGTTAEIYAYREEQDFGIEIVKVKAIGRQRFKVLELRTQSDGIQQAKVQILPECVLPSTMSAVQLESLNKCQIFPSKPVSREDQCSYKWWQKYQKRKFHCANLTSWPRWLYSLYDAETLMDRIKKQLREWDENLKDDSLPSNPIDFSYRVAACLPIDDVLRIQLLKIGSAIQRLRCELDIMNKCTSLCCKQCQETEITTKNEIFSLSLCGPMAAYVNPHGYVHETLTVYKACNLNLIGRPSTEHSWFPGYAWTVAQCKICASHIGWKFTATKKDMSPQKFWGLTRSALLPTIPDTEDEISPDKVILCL

[3] = molecular target: T1, Protein cereblon/Aurora kinase A (Homo sapiens); test: PROTAC activity at AURKA/CRBN in human NGP cells assessed as AURKA degradation at 0.1 to 1000 nM measured for 24 hrs by Western blot analysis relative to control; type: cell-based; conditions: dose 0.1-1000 nM
How it was run: (§1)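 NGP cells were seeded at about 2×10^6 per flask, adhered for 48 h, and were then treated for 24 h with DMSO matched. Lysis was in RIPA with protease/phosphatase inhibitors. AURKA was quantified by capillary Simple Western with peak areas normalised to vinculin. Fold change is relative to DMSO (mean ± SD, n = 3).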

[4] = molecular target: T1, Protein cereblon/Aurora kinase A (Homo sapiens); test: PROTAC activity at AURKA/CRBN in human NGP cells assessed as AURKA degradation measured for 24 hrs by Western blot analysis; type: cell-based; conditions: dose 10-1000 nM
[5] = molecular target: T1, Protein cereblon/Aurora kinase A (Homo sapiens); test: PROTAC activity at AURKA/CRBN in human NGP cells assessed as AURKA degradation at 10 to 1000 nM measured for 24 hrs by immunoblotting analysis; type: cell-based; conditions: dose 10-1000 nM; how it was run: as §1
[6] = molecular target: T2, N-myc proto-oncogene protein (Homo sapiens) (UniProt P04198); test: Induction of MYCN degradation in human NGP cells at 500 nM by Western blot analysis; type: cell-based; conditions: time <= 72.0 hrs
T2 sequence (whole entry): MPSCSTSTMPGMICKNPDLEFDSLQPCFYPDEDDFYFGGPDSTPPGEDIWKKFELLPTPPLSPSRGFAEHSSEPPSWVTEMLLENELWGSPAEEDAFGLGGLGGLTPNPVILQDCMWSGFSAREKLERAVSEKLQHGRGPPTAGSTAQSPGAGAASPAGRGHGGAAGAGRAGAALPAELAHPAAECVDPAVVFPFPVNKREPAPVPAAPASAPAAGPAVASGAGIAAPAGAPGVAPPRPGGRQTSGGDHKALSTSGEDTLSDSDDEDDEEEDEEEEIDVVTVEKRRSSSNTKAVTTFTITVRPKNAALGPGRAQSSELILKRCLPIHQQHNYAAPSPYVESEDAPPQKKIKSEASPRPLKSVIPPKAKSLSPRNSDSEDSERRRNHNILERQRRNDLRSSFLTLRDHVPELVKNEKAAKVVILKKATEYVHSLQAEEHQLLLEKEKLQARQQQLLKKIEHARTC
How it was run: (§2)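 NGP cells were treated with 500 nM compound and harvested at 0, 1, 3, 6, 24, 48 and 72 h. RIPA lysates (35 µg) were run on 10% SDS-PAGE and blotted to nitrocellulose. AURKA and MYCN were probed with vinculin as loading control and quantified by densitometry. Values are percent remaining relative to the DMSO control at each timepoint (n = 3).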

[7] = molecular target: T1, Protein cereblon/Aurora kinase A (Homo sapiens); test: PROTAC activity at AURKA/CRBN in human NGP cells assessed as increase in pRPA32 level at 10 to 1000 nM measured for 24 hrs by immunoblotting analysis; type: cell-based; conditions: dose 10-1000 nM
[8] = Growth inhibition of patient derived NB059 Neuroblastoma organoid assessed as reduction in viability incubated for […] by CellTiter Glo 3D assay relative to control; type: functional; conditions: Homo sapiens
[9] = molecular target: T1, Protein cereblon/Aurora kinase A (Homo sapiens); test: PROTAC activity at AURKA/CRBN in human NGP cells assessed as reduction in AURKA level at 500 nM measured for 1 hr by Western blot analysis; type: cell-based; set-up: scale not given: the % may be the effect or the level left; how it was run: as §2
[10] = Growth inhibition of patient derived 000GKX Neuroblastoma organoid assessed as reduction in viability incubated for […] by CellTiter Glo 3D assay relative to control; type: functional; conditions: Homo sapiens
[11] = Growth inhibition of patient derived NB139 Neuroblastoma organoid assessed as reduction in viability incubated for […] by CellTiter Glo 3D assay relative to control; type: functional; conditions: Homo sapiens
NGP = test: Induction of apoptosis in human NGP cells assessed as increase in caspase3/7 level at 1000 nM incubated for 24 hrs; type: functional, cell-based
How it was run: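 NGP cells were seeded at 25,000 cells/well and allowed to adhere overnight. Compound was dispensed in triplicate with DMSO matched. At 24 h, cell-occupied area was imaged live, then a Caspase-Glo 3/7 assay was run using 50 µL reagent per well. Signal is expressed per cell-occupied area.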

## O=C1CCC(N2C(=O)c3cccc(OCCOCCOCCOCCNC(=O)[C@]4(Cc5cccc(Nc6nccs6)n5)CC[C@@H](Oc5cccc(Cl)c5F)CC4)c3C2=O)C(=O)N1 (some centres not stated)
[1]
  IC50: 131 nM
[2]
  Activity: inactive
[3]
  Emax: 89%
[4]
  Activity: Active
[5]
  Activity: Active
[6]
  Activity: Dose-Dependent Effect
[7]
  Activity: Active
[8]
  Emax: 80.2%
[9]
  Activity: 7%
[10]
  Emax: 38.2%
[11]
  Emax: 37.8%
NGP
  Activity: Active
